Measured values gathered from unrelated publications.
Protocols differ between the studies behind these lines.

Compound	tested on	test	system	conditions	quantity	value
CNCCCN(C)C(=O)Oc1c(Br)c(C)nc(C)c1-c1ccc(Oc2ccc(OC(F)(F)F)cc2)cc1	HEK293	cell growth or viability			IC50	> 10 µM
Cc1ccc(-c2nc3ccc(C)cn3c2CC(=O)N(C)C)cc1	Mycobacterium avium	microbial growth		6 days	MIC	> 50 µM
Cc1cccc2[nH]cc(CNCC3(N4CCCC4)COC3)c12	GBM6	cell growth or viability		30 µM, 48 h	viability	77.5%
c1ccc(-c2ccc(C(c3ccccc3)n3ccnc3)cc2)cc1 (centres unmarked)	Vesicular stomatitis virus	viral entry, inhibitor	Vero C1008	pseudovirus	IC50	30 to 40 µM
Cc1cccc2c(CNCC3(N4CCCC4)COC3)c[nH]c12	GBM6	cell growth or viability		30 µM, 48 h	viability	60.4%
N.N.[Cl][Pt][Cl]	SK-MEL-28	cell growth or viability, resazurin		dark	EC50	3.38 µM
CO[C@H]1/C=C/O[C@@]2(C)Oc3c(C)c(O)c4c(O)c(c(/C=N/N5CCN(C)CC5)c(O)c4c3C2=O)NC(=O)/C(C)=C\C=C\[C@H](C)[C@H](O)[C@@H](C)[C@@H](O)[C@@H](C)[C@H](OC(C)=O)[C@@H]1C	Mycobacterium avium	microbial growth	ATCC25291		MIC	3.1 µg/mL
CO[C@H]1/C=C/O[C@@]2(C)Oc3c(C)c(O)c4c(O)c(c(/C=N/N5CCN(C)CC5)c(O)c4c3C2=O)NC(=O)/C(C)=C\C=C\[C@H](C)[C@H](O)[C@@H](C)[C@@H](O)[C@@H](C)[C@H](OC(C)=O)[C@@H]1C	Mycolicibacterium phlei	microbial growth			MIC	0.03 µg/mL
Oc1cccc(C2CCCN(CCc3c[nH]c4ccccc34)C2)c1 (centres unmarked)	HEK293	cell growth or viability			IC50	> 10 µM
COc1cc(C)[nH]c(=O)c1CNC(=O)c1c(C)n([C@H](C)C2CCN(CC(F)(F)F)CC2)c2ccccc12	KARPAS-422	cell growth or viability		8 days	GI50	0.39 µM
CNCCN(C)C(=O)Oc1c(Br)c(C)nc(C)c1-c1ccc(Oc2ccc(OC(F)(F)F)cc2)cc1	HEK293	cell growth or viability			IC50	> 10 µM
O=c1c2ccccc2[se]n1-c1ccccc1	HEK293	cell growth or viability, MTT		250 µM, 72 h	inhibition	64%
O=C(NC1CCC(CN2CCC(c3c[nH]c4ccccc34)CC2)CC1)c1cn(Cc2ccccc2)c2ccccc12 (centres unmarked)	HEK293	cell growth or viability			IC50	> 10 µM
COc1nc2ccc(Br)cc2cc1[C@@H](c1ccccc1)[C@@](O)(CCN(C)C)c1cccc2ccccc12	Mycolicibacterium phlei	microbial growth			MIC	0.05 µg/mL
